In brackets after ≈: the same amount, converted by molar mass. Activity calls are given as the source filed them. No cut-off for these calls is given here.
Legend:
TF-1 = assay: Cytotoxicity against human TF1 cells; type: functional, cell-based
HeLa = assay: Cytotoxicity against human HeLa cells; type: functional, cell-based
Artemia salina = assay: Toxicity against Artemia salina; type: organism-based
Bacillus subtilis = assay: Antimicrobial activity against Bacillus subtilis 168 at 5 and 10 ug after 24 hrs by agar diffusion method; type: functional, organism-based
Procedure, shortened: (§1)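 Paper disks (5 mm) loaded with 5 or 10 µg of compound in MeOH, set on LB agar plates seeded with the test bacterium. Incubated 24 h at 37 °C, then inhibition zone diameters recorded. Disks carrying solvent only served as controls.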

Staphylococcus aureus = assay: Antimicrobial activity against Staphylococcus aureus ATCC 25923 at 5 and 10 ug after 24 hrs by agar diffusion method; type: functional, organism-based; procedure, shortened: as §1
Candida albicans = assay: Antimicrobial activity against Candida albicans at 5 and 10 ug after 24 hrs by agar diffusion method; type: functional, organism-based
Procedure, shortened: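 Disks (5 mm) carrying 5 or 10 µg of compound in MeOH were placed on YPD agar plates inoculated with C. albicans. Inhibition zones were read after 24 h at 27 °C. Solvent-only disks served as controls.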

Structure (SMILES) | Activity (TF-1) | Activity (HeLa) | IC50 (Artemia salina) | Activity (Bacillus subtilis) | Activity (Staphylococcus aureus) | Activity (Candida albicans)
CC(C)CCCCCCCCC/C(O)=C1\C(=O)C(C)N(C)C1=O (configuration not stated) | inactive | inactive |  |  |  | 
CC(C)CCCCCCCCCCC/C(O)=C1\C(=O)CN(C)C1=O | inactive | inactive |  |  |  | 
CC(C)CCCCCCCCCCCC/C(O)=C1\C(=O)CN(C)C1=O | inactive | inactive |  |  |  | 
CCC(C)CCCCCCCC/C(O)=C1\C(=O)C(C)N(C)C1=O (configuration not stated) | inactive | inactive |  |  |  | 
CCCCCCCCCCC/C(O)=C1\C(=O)C(C)N(C)C1=O (configuration not stated) | inactive | inactive |  |  |  | 
CCCCCCCC(C)CCC/C(O)=C1\C(=O)C(C)N(C)C1=O (configuration not stated) [MELOPHLIN C] | inactive | inactive | 36.6 µg/mL (≈ 113 µM) | Active | Active | Active
CCCCCCCCCCCCC/C(O)=C1\C(=O)CN(C)C1=O [MELOPHLIN G] | inactive | inactive | 48.8 µg/mL (≈ 151 µM) |  |  | 
CCC(C)CCCCCCCCCC/C(O)=C1\C(=O)CN(C)C1=O (configuration not stated) [MELOPHLIN I] | inactive | inactive | 52.6 µg/mL (≈ 156 µM) |  |  | 
